Assay results: ChEMBL document CHEMBL1142060, “Dysoxylins A-D, tetranortriterpenoids with potent anti-RSV activity from Dysoxylum gaudichaudianum” (J Nat Prod, 2007)
In brackets after ≈: the same amount, converted by molar mass.

Legend:
[1] = tested on: Respiratory syncytial virus; assay: Antiviral activity against RSV A2 in MA104 cells by plaque reduction assay; type: functional, organism-based; settings: human respiratory syncytial virus
How it was run: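 MA-104 monolayers infected with 200 PFU/well RSV A2, adsorbed 2.5 h at 37 °C in serum-free MEM. Inoculum removed and agarose overlay added; each compound dilution plated in duplicate. Plaques counted after 4 days and expressed as percent of control. EC50 (µg/mL) derived by regression of mean percent of control at each concentration.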

[2] = tested on: Respiratory syncytial virus; assay: Antiviral activity against RSV A2 in MA104 cells by CPE assay; type: functional, organism-based; settings: human respiratory syncytial virus
How it was run: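 RSV strain A2 grown in MA-104 cells; cells passaged in MEM with 9% fetal bovine serum and 0.1% NaHCO3. Cytopathic-effect inhibition read-out. Activity expressed as 50% effective concentration (EC50) in µg/mL.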

Row | Structure (SMILES) | EC50 [1] | IC50 [1] | EC50 [2] | IC50 [2]
1 | C/C=C(/C)C(=O)O[C@@H]1[C@@H]2OC[C@]3(C)[C@H](O)C[C@H](OC(C)=O)[C@@](C)([C@@H]23)[C@H]2C[C@H](OC(C)=O)[C@]3(C)C(=CC[C@H]3C3COC(=O)C3)[C@]12C (stereo partly drawn) [DYSOXYLIN A] | 150 µg/mL (≈ 239 µM) | 112 µg/mL (≈ 178 µM) | 2 µg/mL (≈ 3.18 µM) | 150 µg/mL (≈ 239 µM)
2 | CCC(C)C(=O)O[C@@H]1[C@@H]2OC[C@]3(C)[C@H](O)C[C@H](OC(C)=O)[C@@](C)([C@@H]23)[C@H]2C[C@H](OC(C)=O)[C@]3(C)C(=CC[C@H]3C3COC(=O)C3)[C@]12C (stereo partly drawn) [DYSOXYLIN C] | 146 µg/mL (≈ 231 µM) | 52 µg/mL (≈ 82.4 µM) | – | –
3 | NC(=O)c1ncn([C@@H]2O[C@H](CO)[C@@H](O)[C@H]2O)n1 [RIBAVIRIN] | 20 µg/mL (≈ 81.9 µM) | 460 µg/mL (≈ 1880 µM) | 3.6 µg/mL (≈ 14.7 µM) | 180 µg/mL (≈ 737 µM)
4 | CC(=O)O[C@H]1C[C@H]2[C@](C)(C3=CC[C@@H](C4COC(=O)C4)[C@@]31C)[C@H](OC(=O)c1ccccc1)[C@@H]1OC[C@]3(C)[C@H](O)C[C@H](OC(C)=O)[C@@]2(C)[C@@H]13 (stereo partly drawn) [DYSOXYLIN B] | 30 µg/mL (≈ 46.1 µM) | 7 µg/mL (≈ 10.8 µM) | 4 µg/mL (≈ 6.15 µM) | 16 µg/mL (≈ 24.6 µM)
5 | CC(=O)O[C@H]1C[C@H]2[C@](C)(C3=CC[C@@H](C4COC(=O)C4)[C@@]31C)[C@H](OC(=O)/C=C(\C)C(C)C)[C@@H]1OC[C@]3(C)[C@H](O)C[C@H](OC(C)=O)[C@@]2(C)[C@@H]13 (stereo partly drawn) [DYSOXYLIN D] | 40 µg/mL (≈ 60.9 µM) | 42 µg/mL (≈ 63.9 µM) | 1 µg/mL (≈ 1.52 µM) | > 200 µg/mL
